Experimental data taken from ChEMBL document CHEMBL3826936, “Alkyne-substituted diminazene as G-quadruplex binders with anticancer activities” (Eur J Med Chem, 2016).
pKd: −log10 of the molar value. Calls of active or inactive are those of the source. The rule behind the calls is not given here.

Columns and labels:
[1] = Stabilization of c-MYC template Pu27 mutant DNA (unknown origin) assessed as inhibition of Taq polymerase-mediated polymerization/extension of Pu27 mutant and Pu27rev oligomers at 1 to 100 uM preincubated for 6 hrs followed by Taq polymerase addition by PCR stop assay
[2] = Stabilization of c-MYC template Pu27-13,14 mutant DNA (unknown origin) assessed as inhibition of Taq polymerase-mediated polymerization/extension of Pu27-13,14 mutant and Pu27rev oligomers at 100 uM preincubated for 6 hrs followed by Taq polymerase addition by PCR stop assay
MDA-MB-231 [3] = assay: Antiproliferative activity against human MDA-MB-231 cells after 72 hrs by WST-1 assay; type: functional; settings: MDA-MB-231, 72 h
How it was run: (§1)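 Cells seeded in 96-well plates the afternoon before treatment, at numbers keeping them in log-phase growth; about 18 h later, compounds semi-serially diluted in DMSO then growth medium and added. Incubation 72 h, then WST-1 added and plates read after 4 more hours at 37 °C. GI50 derived from curve fits; viability expressed relative to DMSO control.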

[4] = Binding affinity to 5'-FAM/3'-TAMRA labeled k-RAS21R 21-mer G-quadruplex DNA (unknown origin) assessed as change in melting temperature at 4 uM after 12 hrs by TR-FRET assay
How it was run: (§2)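 Dual-labeled FAM/TAMRA oligos diluted to 800 nM in 60 mM potassium cacodylate (pH 7.2), annealed 10 min at 85 °C and cooled to room temperature. Mixed 1:1 with ligand at […] in the same buffer. Equilibrated at least 12 h at 4 °C. ΔT1/2 taken as melting temperature with minus without ligand, in triplicate, averaged.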

[5] = Binding affinity to 8-bp AT rich duplex DNA (unknown origin) at 150 uM incubated for 2 hrs by 1H NMR method
[6] = Antiproliferative activity against human MCR5A cells assessed as cell viability at 20 uM after 72 hrs by WST-1 assay relative to control; type: cell-based; settings: read-out: Activity; how it was run: as §1
[7] = Binding affinity to 5'-FAM/3'-TAMRA labeled F21T 21-mer G-quadruplex DNA (unknown origin) assessed as change in melting temperature at 4 uM after 12 hrs by TR-FRET assay; how it was run: as §2
[8] = Binding affinity to 5'-FAM/3'-TAMRA labeled 26-mer duplex DNA (unknown origin) assessed as change in melting temperature at 4 uM after 12 hrs by TR-FRET assay
MDA-MB-231 [9] = assay: Binding affinity to c-MYC G-quadruplex DNA in human MDA-MB-231 cells assessed as inhibition of c-MYC protein expression at 19.5 uM incubated for 24 hrs by Western blot analysis relative to control; type: cell-based
How it was run: (§3)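 MDA-MB-231 cells, grown in DMEM with 10% heat-inactivated FBS at 37 °C and 5% CO2, exposed for 6 or 24 h; DMSO vehicle as comparator. Cells harvested, PBS-washed, lysed in RIPA with protease inhibitors. Blots probed with c-MYC antibody (1:1000) and HRP anti-rabbit IgG (1:10,000), β-actin as loading control. Densitometry given as percent of vehicle at each time point.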

[10] = Binding affinity to c-kit1 22-mer G-quadruplex DNA (unknown origin) at 150 uM incubated for 2 hrs by 1H NMR method
[11] = Binding affinity to c-MYC2345 G-quadruplex DNA (unknown origin) at 150 uM incubated for 2 hrs by 1H NMR method
[12] = molecular target: Telomerase reverse transcriptase (Homo sapiens) (UniProt O14746); assay: Inhibition of telomerase activity in human MDA-MB-231 cells using amplifour TS primer at 12.4 uM preincubated for 72 hrs followed by primer addition measured after 30 mins by fluorescence plate reader analysis relative to control; type: cell-based
Sequence of Telomerase reverse transcriptase (Homo sapiens) (O14746 whole entry): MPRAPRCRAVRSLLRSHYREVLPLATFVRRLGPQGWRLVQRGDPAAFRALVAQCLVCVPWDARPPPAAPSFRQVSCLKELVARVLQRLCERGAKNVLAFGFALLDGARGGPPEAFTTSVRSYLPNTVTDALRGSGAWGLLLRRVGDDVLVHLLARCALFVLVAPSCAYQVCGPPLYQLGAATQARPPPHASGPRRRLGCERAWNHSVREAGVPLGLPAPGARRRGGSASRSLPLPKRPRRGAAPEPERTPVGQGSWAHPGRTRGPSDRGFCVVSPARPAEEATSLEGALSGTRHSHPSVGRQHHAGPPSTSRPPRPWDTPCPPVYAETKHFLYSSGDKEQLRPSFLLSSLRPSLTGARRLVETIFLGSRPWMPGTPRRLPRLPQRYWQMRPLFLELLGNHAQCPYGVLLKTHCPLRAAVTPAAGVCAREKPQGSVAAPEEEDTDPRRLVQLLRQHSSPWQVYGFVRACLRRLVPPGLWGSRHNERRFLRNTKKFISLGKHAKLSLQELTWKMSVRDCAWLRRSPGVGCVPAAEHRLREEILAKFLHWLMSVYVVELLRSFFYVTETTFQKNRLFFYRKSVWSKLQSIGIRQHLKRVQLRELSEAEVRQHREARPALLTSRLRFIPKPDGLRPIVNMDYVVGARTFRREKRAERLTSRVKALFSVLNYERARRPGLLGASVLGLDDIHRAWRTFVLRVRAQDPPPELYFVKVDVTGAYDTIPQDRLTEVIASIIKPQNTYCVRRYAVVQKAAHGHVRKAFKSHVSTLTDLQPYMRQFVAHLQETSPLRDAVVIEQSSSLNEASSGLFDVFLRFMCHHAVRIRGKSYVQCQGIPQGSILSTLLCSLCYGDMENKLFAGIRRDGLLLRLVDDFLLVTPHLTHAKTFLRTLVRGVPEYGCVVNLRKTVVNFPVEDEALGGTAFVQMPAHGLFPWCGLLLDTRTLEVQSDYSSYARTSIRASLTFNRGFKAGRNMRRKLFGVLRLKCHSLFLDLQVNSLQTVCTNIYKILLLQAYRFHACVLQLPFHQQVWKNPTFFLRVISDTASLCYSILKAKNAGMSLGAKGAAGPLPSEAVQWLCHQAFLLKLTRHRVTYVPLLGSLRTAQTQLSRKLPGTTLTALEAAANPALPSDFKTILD
How it was run: (§4)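 MDA-MB-231 seeded at 2 × 10^5 cells per T-25 flask the evening before, then treated with vehicle or compound for 48 or 72 h. Harvested cells lysed in CHAPS buffer with RNase inhibitor, 30 min on ice; supernatant kept after 12,000 × g spin. TRAPeze XL fluorescence assay used 1000 cell-equivalents, 30 min at 30 °C; TPG units from product/internal-standard ratio; inhibition relative to untreated cells.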

[13] = molecular target: Telomerase reverse transcriptase (Homo sapiens) (UniProt O14746); assay: Inhibition of telomerase activity in human MDA-MB-231 cells using amplifour TS primer at 12.4 uM preincubated for 48 hrs followed by primer addition measured after 30 mins by fluorescence plate reader analysis relative to control; type: cell-based; how it was run: as §4
[14] = Antiproliferative activity against human PC3 cells after 72 hrs by WST-1 assay; type: functional; settings: PC-3, 72 h; how it was run: as §1
[15] = Binding affinity to 5'-FAM/3'-TAMRA labeled c-MYC 22-mer G-quadruplex DNA (unknown origin) at 4 uM in presence of 26-mer duplex DNA by TR-FRET assay
MDA-MB-231 [16] = assay: Binding affinity to c-MYC G-quadruplex DNA in human MDA-MB-231 cells assessed as inhibition of c-MYC protein expression at 19.5 uM incubated for 6 hrs by Western blot analysis relative to control; type: cell-based; how it was run: as §3
[17] = Antiproliferative activity against human OVCAR3 cells after 72 hrs by WST-1 assay; type: functional; settings: OVCAR-3, 72 h; how it was run: as §1
[18] = Binding affinity to 5'-FAM/3'-TAMRA labeled c-kit2 26-mer G-quadruplex DNA (unknown origin) assessed as change in melting temperature at 4 uM after 12 hrs by TR-FRET assay; how it was run: as §2
[19] = Antiproliferative activity against human bone marrow cells assessed as cell viability at 20 uM after 72 hrs by WST-1 assay relative to control; type: cell-based; settings: read-out: Activity; how it was run: as §1
[20] = Stabilization of c-MYC pu27 G-quadruplex DNA (unknown origin) assessed as inhibition of Taq polymerase-mediated polymerization/extension of Pu27 and Pu27rev oligomers at 100 uM preincubated for 6 hrs followed by Taq polymerase addition by PCR stop assay
[21] = Binding affinity to 5'-FAM/3'-TAMRA labeled c-MYC 22-mer G-quadruplex DNA (unknown origin) assessed as change in melting temperature at 4 uM after 12 hrs by TR-FRET assay; how it was run: as §2
[22] = molecular target: Telomerase reverse transcriptase (Homo sapiens) (UniProt O14746); assay: Inhibition of telomerase activity in human MDA-MB-231 cells using amplifour TS primer at 11 uM preincubated for 48 to 72 hrs followed by primer addition measured after 30 mins by fluorescence plate reader analysis relative to control; type: cell-based; how it was run: as §4
MDA-MB-231 [23] = assay: Binding affinity to c-MYC G-quadruplex DNA in human MDA-MB-231 cells assessed as inhibition of c-MYC protein expression at 27.25 uM incubated for 24 hrs by Western blot analysis relative to control; type: cell-based; how it was run: as §3
[24] = Antiproliferative activity against human bone marrow cells after 72 hrs by WST-1 assay; type: cell-based, Bone marrow cell
How it was run: (§5)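 Cells seeded the afternoon before treatment at densities giving log-phase growth; about 18 h later compounds, semi-serially diluted in DMSO then growth medium, were added. After 72 h WST-1 was added, with a further 4 h at 37 °C before plate reading. GI50 values were calculated from the curves. NBM was grown in RPMI; MCR5A was handled per ATCC.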

MDA-MB-231 [25] = assay: Binding affinity to c-MYC G-quadruplex DNA in human MDA-MB-231 cells assessed as inhibition of c-MYC protein expression at 27.25 uM incubated for 6 hrs by Western blot analysis relative to control; type: cell-based; how it was run: as §3
MDA-MB-231 [26] = assay: Cytotoxicity against human MDA-MB-231 cells assessed as reduction in cell viability at 27.25 uM after 24 hrs by […]; settings: mda-mb-231, 24 h
[27] = molecular target: Telomerase reverse transcriptase (Homo sapiens) (UniProt O14746); assay: Inhibition of telomerase activity in human MDA-MB-231 cells using amplifour TS primer preincubated for 48 to 72 hrs followed by primer addition measured after 30 mins by fluorescence plate reader analysis relative to control; type: cell-based
How it was run: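 MDA-MB-231 cells, 2 × 10⁵ per T-25 flask, were treated the next morning with vehicle or compound at 0.5×, 1×, 2× or 4× GI50. After 48 or 72 h they were lysed in CHAPS buffer with RNase inhibitor on ice for 30 min. Lysate (1000 cell-equivalents) went into a fluorescent TRAP reaction at 30 °C for 30 min. TPG units were taken against an internal standard, and inhibition was expressed relative to untreated cells.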

[28] = Antiproliferative activity against human MCR5A cells after 72 hrs by WST-1 assay; type: cell-based; how it was run: as §5
[29] = Selectivity ratio of Kd for 8-bp AT rich duplex DNA (unknown origin) to Kd for wild type c-MYC 24-mer G-quadruplex DNA (unknown origin)
[30] = Selectivity ratio of Kd for 8-bp AT rich duplex DNA (unknown origin) to Kd for wild type Bcl2 27-mer G-quadruplex DNA (unknown origin)
[31] = Stabilization of c-MYC template Pu27-13,14 mutant DNA (unknown origin) assessed as inhibition of Taq polymerase-mediated polymerization/extension of Pu27-13,14 mutant and Pu27rev oligomers at 25 uM preincubated for 6 hrs followed by Taq polymerase addition by PCR stop assay
[32] = Stabilization of c-MYC template Pu27 mutant DNA (unknown origin) assessed as inhibition of Taq polymerase-mediated polymerization/extension of Pu27 mutant and Pu27rev oligomers at 1 to 25 uM preincubated for 6 hrs followed by Taq polymerase addition by PCR stop assay
[33] = Stabilization of c-MYC Pu27 G-quadruplex DNA (unknown origin) assessed as inhibition of Taq polymerase-mediated polymerization/extension of Pu27 and Pu27rev oligomers at 10 uM preincubated for 6 hrs followed by Taq polymerase addition by PCR stop assay
[34] = Antiproliferative activity against human PC3 cells assessed as cell viability at 20 uM after 72 hrs by WST-1 assay relative to control; type: functional; settings: PC-3, 72 h, read-out: Activity; how it was run: as §1
[35] = Binding affinity to wild type c-MYC 24-mer G-quadruplex DNA (unknown origin) by isothermal titration calorimetry
[36] = Binding affinity to 8-bp AT rich duplex DNA (unknown origin) by isothermal titration calorimetry
[37] = Binding affinity to wild type Bcl2 27-mer G-quadruplex DNA (unknown origin) by isothermal titration calorimetry
MDA-MB-231 [38] = assay: Antiproliferative activity against human MDA-MB-231 cells assessed as cell viability at 20 uM after 72 hrs by WST-1 assay relative to control; type: functional; settings: MDA-MB-231, 72 h, read-out: Activity; how it was run: as §1

Row | inhibition [1] | inhibition [2] | GI50 (MDA-MB-231 [3]) | ΔTm [4] | Activity [5] | ΔTm [7] | ΔTm [8] | Activity [10] | Activity [11] | Activity [15] | ΔTm [18] | inhibition [20] | ΔTm [21] | SMILES | GI50 [14] | GI50 [17] | other results
1 | inactive | inactive | 6.2 µM | 2.7 °C | inactive | < 5 °C | < 5 °C | Active | Active | inactive | 5.12 °C | Active | 8.8 °C | N=C(N)c1ccc(/N=N/Nc2ccccc2C#Cc2ccc(F)cc2)cc1 | 7.4 µM | 9.5 µM | viability at 72 h, 20 µM [6]: ≥ 75%; inhibition (MDA-MB-231 [9]): 100%; inhibition [12]: 30%; inhibition [13]: 20%; inhibition (MDA-MB-231 [16]): inactive; viability at 72 h, 20 µM [19]: ≥ 75%
2 | inactive | inactive | 5.5 µM | 6.9 °C | inactive | < 5 °C | < 5 °C | Active | Active | inactive | 5.67 °C | Active | 8.6 °C | N=C(N)c1ccc(/N=N/Nc2cccc(C#Cc3ccc(F)cc3)c2)cc1 | 5.3 µM | 5 µM | inhibition [22]: < 50%; inhibition (MDA-MB-231 [23]): 67%; GI50 at 72 h [24]: 5.6 µM; inhibition (MDA-MB-231 [25]): 40%; Activity (MDA-MB-231 [26]): Toxic; inhibition [27]: Dose-dependent effect; GI50 at 72 h [28]: 8.3 µM
3 | – | – | – | 24.1 °C | – | 16.6 °C | 6.8 °C | – | – | – | 11.7 °C | – | 18.3 °C | N=C(N)c1ccc(/N=N/Nc2ccc(C(=N)N)cc2)cc1 [DIMINAZENE] | – | > 25 µM | Selectivity ratio [29]: 1000; Selectivity ratio [30]: 1000; inhibition [31]: Active; inhibition [32]: Active; inhibition [33]: Active; viability at 20 µM [34]: ≥ 75%; pKd [35]: 9.00; pKd [36]: 6.00; pKd [37]: 9.00; viability at 20 µM (MDA-MB-231 [38]): ≥ 75%
